According to ChEMBL document CHEMBL4028912, “Novel Aryl Substituted Pyrazoles as Small Molecule Inhibitors of Cytochrome P450 CYP121A1: Synthesis and Antimycobacterial Evaluation” (J Med Chem, 2017):
pKd: −log10 of the molar value. In brackets after ≈: the same amount, converted by molar mass. Activity calls are given as the source filed them. No cut-off for these calls is given here.

What was measured:
[1] = Binding affinity to Mycobacterium tuberculosis CYP121A1 expressed in Escherichia coli TG1 (DE3) by UV-visible scanning spectrophotometric analysis
How it was run: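 Purified CYP121A1 (typically 3–5 μM) in 100 mM KPi, 200 mM KCl, pH 7.85, 0.004% Triton X-100, at 28 °C. Ligand added stepwise from DMSO stocks until no further spectral change. ΔAmax (peak minus trough of difference spectra) was plotted against [ligand] and fitted to a hyperbolic or Hill equation. Triplicate titrations were run and Kd was averaged.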

[2] = tested on: Mycobacterium tuberculosis; experiment: Binding affinity to Mycobacterium tuberculosis CYP121A1 expressed in Escherichia coli TG1 (DE3) assessed as Soret peak shift by UV-visible scanning spectrophotometric analysis
How it was run: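 Purified CYP121A1 (typically 3–5 μM) titrated at 28 °C in 100 mM KPi, 200 mM KCl, pH 7.85, 0.004% Triton X-100. Ligand added stepwise from DMSO stocks until saturation. Spectra 250–800 nm were recorded. Soret shift was judged from the difference spectra, with a red shift taken as type II.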

[3] = tested on: Mycobacterium tuberculosis; experiment: Antimycobacterial activity against Mycobacterium tuberculosis H37Rv after 7 days by resazurin microtiter assay; format: functional; conditions: 168 h
How it was run: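 M. tuberculosis H37Rv grown in 7H9 with 10% OADC at 37 °C to mid-log (OD600 0.4–0.6). Inoculum adjusted to McFarland no. 1, diluted 1:20. Compounds from DMSO stocks, final 0.39–100 μg/mL; rifampicin 0.004–1 μg/mL as control. After 7 days at 37 °C, 0.01% resazurin added, read 24 h later by fluorescence (530/590 nm). MIC = lowest concentration giving 90% inhibition.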

Row | SMILES | pKd [1] | Activity [2] | MIC90 [3]
1 | O=C(NCCn1ccnc1)c1cn(-c2ccccc2)nc1-c1ccccc1 | 3.40 | 416 to 418 nm | > 100 µg/mL
2 | COc1ccc(-c2nn(-c3ccccc3)cc2Cn2cncn2)cc1 | 4.02 | 416 to 420 nm | 25 µg/mL (≈ 75.4 µM)
3 | Cc1ccc(-c2nn(-c3ccccc3)cc2Cn2ccnc2)cc1 | 5.27 | 416 to 422 nm | 12.5 µg/mL (≈ 39.8 µM)
4 | Cc1ccc(-c2nn(-c3ccccc3)cc2Cn2cncn2)cc1 | 3.73 | 416 to 418 nm | > 100 µg/mL
5 | O=C(NCCn1ccnc1)c1cn(-c2ccccc2)nc1-c1ccc(Cl)cc1 |  | inactive | > 100 µg/mL
6 | Brc1ccc(-c2nn(-c3ccccc3)cc2Cn2ccnc2)cc1 | 4.71 | 416 to 420 nm | 6.25 µg/mL (≈ 16.5 µM)
7 | Fc1ccc(-c2nn(-c3ccccc3)cc2Cn2cncn2)cc1 | 4.45 | 416 to 423 nm | 25 µg/mL (≈ 78.3 µM)
8 | Ic1ccc(-c2nn(-c3ccccc3)cc2Cn2ccnc2)cc1 | 4.87 | 416 to 422 nm | 6.25 µg/mL (≈ 14.7 µM)
9 | N#Cc1ccc(-c2nn(-c3ccccc3)cc2Cn2ccnc2)cc1 | 4.34 | 416 to 418 nm | 100 µg/mL (≈ 307 µM)
10 | COc1ccc(-c2nn(-c3ccccc3)cc2C(=O)NCCn2ccnc2)cc1 | 3.50 | 416 to 418 nm | 100 µg/mL (≈ 258 µM)
11 | O=C(NCCn1ccnc1)c1cn(-c2ccccc2)nc1-c1ccc(F)cc1 |  | inactive | > 100 µg/mL
12 | Fc1ccc(-c2nn(-c3ccccc3)cc2Cn2ccnc2)cc1 | 5.38 | 416 to 424 nm | 25 µg/mL (≈ 78.5 µM)
13 | Ic1ccc(-c2nn(-c3ccccc3)cc2Cn2cncn2)cc1 |  | inactive | 50 µg/mL (≈ 117 µM)
14 | Clc1ccccc1C(c1ccccc1)(c1ccccc1)n1ccnc1 [CLOTRIMAZOLE] |  |  | 20 µg/mL (≈ 58 µM)
15 | Brc1ccc(-c2nn(-c3ccccc3)cc2Cn2cncn2)cc1 | 3.71 | 416 to 418 nm | 25 µg/mL (≈ 65.7 µM)
16 | OC(Cn1cncn1)(Cn1cncn1)c1ccc(F)cc1F [FLUCONAZOLE] |  |  | > 100 µg/mL
17 | Clc1ccc(-c2nn(-c3ccccc3)cc2Cn2ccnc2)cc1 | 5.13 | 416 to 422 nm | 12.5 µg/mL (≈ 37.3 µM)
18 | Cc1ccc(-c2nn(-c3ccccc3)cc2C(=O)NCCn2ccnc2)cc1 | 3.54 | 416 to 418 nm | > 100 µg/mL
19 | c1ccc(-c2nn(-c3ccccc3)cc2Cn2cncn2)cc1 | 4.13 | 416 to 422 nm | 50 µg/mL (≈ 166 µM)
20 | COc1ccc(-c2nn(-c3ccccc3)cc2Cn2ccnc2)cc1 | 4.94 | 416 to 421 nm | 25 µg/mL (≈ 75.7 µM)
21 | c1ccc(-c2nn(-c3ccccc3)cc2Cn2ccnc2)cc1 | 5.58 | 416 to 424 nm | 12.5 µg/mL (≈ 41.6 µM)
22 | Clc1ccc(-c2nn(-c3ccccc3)cc2Cn2cncn2)cc1 | 4.08 | 416 to 421 nm | 25 µg/mL (≈ 74.4 µM)
23 | N#Cc1ccc(-c2nn(-c3ccccc3)cc2Cn2cncn2)cc1 |  | inactive | > 100 µg/mL
